Experimental data as given in ChEMBL document CHEMBL1140815, “Synthesis and structure-activity relationship studies of tyrosine-based antagonists at the human P2X7 receptor” (Bioorg Med Chem Lett, 2008).

Columns and labels:
P2X purinoceptor 7 [1] = molecular target: T1, P2X purinoceptor 7 (Homo sapiens, UniProt Q99572); experiment: Antagonist activity at human purinergic P2X7 receptor expressed in HEK293 cells assessed as inhibition of BzATP-induced ethidium bromide uptake; format: functional, cell-based
T1 sequence (Q99572 whole entry): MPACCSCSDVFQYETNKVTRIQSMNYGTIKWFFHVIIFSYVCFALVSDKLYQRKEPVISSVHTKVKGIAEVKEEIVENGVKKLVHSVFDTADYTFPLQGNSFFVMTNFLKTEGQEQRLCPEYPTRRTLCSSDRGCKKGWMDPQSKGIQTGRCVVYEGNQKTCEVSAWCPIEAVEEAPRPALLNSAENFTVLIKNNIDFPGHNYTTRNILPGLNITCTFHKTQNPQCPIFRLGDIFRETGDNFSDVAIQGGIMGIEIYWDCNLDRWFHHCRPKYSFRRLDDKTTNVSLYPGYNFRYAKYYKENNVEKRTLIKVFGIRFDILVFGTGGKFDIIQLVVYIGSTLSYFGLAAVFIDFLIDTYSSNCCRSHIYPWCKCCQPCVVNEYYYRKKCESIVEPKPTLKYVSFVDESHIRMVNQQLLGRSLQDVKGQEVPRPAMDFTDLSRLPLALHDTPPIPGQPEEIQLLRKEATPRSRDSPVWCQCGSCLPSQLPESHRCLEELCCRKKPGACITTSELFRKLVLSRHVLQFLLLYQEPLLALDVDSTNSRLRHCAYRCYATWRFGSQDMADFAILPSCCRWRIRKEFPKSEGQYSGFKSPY
Summary of the method: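 Adherent HEK293 cells stably expressing human P2X7, resuspended at 2.5×10^6 cells/ml in HEPES salt solution (mM: ethidium bromide 0.1, EDTA 1, glucose 5, HEPES 20, KCl 140; pH 7.4). Cells added to compound-containing wells, then BzATP; 37°C for 120 min. Ethidium accumulation read by fluorescence (ex 530/em 590). IC50 from concentration–response curves; mean ± SD, 3–11 repeats.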

THP-1 [2] = experiment: Inhibition of BzATP-stimulated IL1-beta release in human THP1 cells at 1 uM by ELISA; format: functional
THP-1 [3] = experiment: Inhibition of BzATP-stimulated IL1-beta release in human THP1 cells by ELISA; format: functional, cell-based
Summary of the method: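 Compound given as a 30 min pretreatment, then 1 mM BzATP for 30 min. Mature IL-1β in the centrifuged supernatant quantified by ELISA.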

[4] = molecular target: T2, P2X purinoceptor 7 (Homo sapiens) (UniProt Q99572); experiment: Antagonist activity at human purinergic P2X7 receptor expressed in HEK293 cells assessed as inhibition of BzATP-induced ethidium bromide uptake at 10 uM; format: functional, cell-based
T2 sequence (whole entry): T1 sequence (Q99572 whole entry)

P2X purinoceptor 7 [5] = molecular target: T1, P2X purinoceptor 7; experiment: Antagonist activity at human purinergic P2X7 receptor expressed in HEK293 cells assessed as inhibition of ATP-induced K(+) efflux; format: functional, cell-based

Structure (SMILES)	IC50 (P2X purinoceptor 7 [1]) [nM]	IC50 (THP-1 [3]) [nM]	inhibition [4] [%]	IC50 (P2X purinoceptor 7 [5]) [nM]	inhibition at 1 µM (THP-1 [2]) [%]
CC(C)(C)OC(=O)N1CCN(C(=O)[C@H](Cc2ccc(OS(=O)(=O)c3ccc(CBr)cc3)cc2)NC(=O)OCc2ccccc2)CC1	2460	–	–	–	52
C[C@H]1CN(C(=O)[C@H](Cc2ccc(OS(=O)(=O)c3ccc(I)cc3)cc2)NC(=O)OCc2ccccc2)CCN1C(=O)c1ccc(N(C)C)cc1	–	–	55	–	61
Cc1ccc(S(=O)(=O)Oc2ccc(C[C@H](NC(=O)OCc3ccccc3)C(=O)N3CCN(C(=O)c4ccc(C(F)(F)F)cc4)CC3)cc2)cc1	724	–	–	–	65
Cc1ccc(S(=O)(=O)Oc2ccc(C[C@@H](NC(=O)OCc3ccccc3)C(=O)N3CCN(C(=O)OC(C)(C)C)CC3)cc2)cc1	861	–	–	–	56
CC(C)(C)OC(=O)N1CCN(C(=O)[C@H](Cc2ccc(OS(=O)(=O)c3ccc(OC(F)(F)F)cc3)cc2)NC(=O)OCc2ccccc2)CC1	725	–	–	–	46
CC(C)(C)OC(=O)N1CCN(C(=O)[C@H](Cc2ccc(OS(=O)(=O)c3ccc(C#N)cc3)cc2)NC(=O)OCc2ccccc2)CC1	780	–	–	–	60
CC(C)(C)OC(=O)N1CCN(C(=O)[C@H](Cc2ccc(OS(=O)(=O)c3ccc(F)cc3)cc2)NC(=O)OCc2ccccc2)CC1	5880	–	–	–	56
Cc1ccc(S(=O)(=O)Oc2ccc(C[C@H](NC(=O)OCc3ccccc3)C(=O)N3CCN(C(=O)c4ccc(N(C)C)cc4)CC3)cc2)cc1	2010	–	–	–	65
O=C(N[C@@H](Cc1ccc(OS(=O)(=O)c2ccc(NC(=S)NCCCCNC(=S)Nc3ccc(S(=O)(=O)Oc4ccc(C[C@H](NC(=O)OCc5ccccc5)C(=O)N5CCN(C(=O)c6ccccc6)CC5)cc4)cc3)cc2)cc1)C(=O)N1CCN(C(=O)c2ccccc2)CC1)OCc1ccccc1	–	–	28	–	37
C[C@H]1CN(C(=O)[C@H](Cc2ccc(OS(=O)(=O)c3ccc(C#N)cc3)cc2)NC(=O)OCc2ccccc2)CCN1C(=O)c1ccc(N(C)C)cc1	539	–	–	–	59
CC(C)(C)OC(=O)N1CCN(C(=O)[C@H](Cc2ccc(OS(=O)(=O)c3cccc4cnccc34)cc2)NS(=O)(=O)c2cccc3cnccc23)CC1	–	–	–	40	–
Cc1ccc(S(=O)(=O)Oc2ccc(C[C@H](NC(=O)OCc3ccccc3)C(=O)N3CCN(C(=O)OC(C)(C)C)CC3)cc2)cc1	1540	–	–	–	72
Cc1ccc(S(=O)(=O)Oc2ccc(C[C@H](NC(=O)OCc3ccccc3)C(=O)N3CCN(C(=O)c4ccccc4)CC3)cc2)cc1	599	–	–	–	70
Cc1ccc(S(=O)(=O)Oc2ccc(C[C@H](NC(=O)OCc3ccccc3)C(=O)N3CCN(C(=O)c4ccc(N(C)C)cc4)[C@@H](C)C3)cc2)cc1	–	–	54	–	68
CC(C)(C)OC(=O)N1CCN(C(=O)[C@H](Cc2ccc(OS(=O)(=O)c3ccc(I)cc3)cc2)NC(=O)OCc2ccccc2)CC1	3540	–	–	–	72
Cc1ccc(S(=O)(=O)Oc2ccc(C[C@@H](C(=O)N3CCN(C(=O)c4ccccc4)CC3)N(C)C(=O)OCc3ccccc3)cc2)cc1	1360	–	–	–	47

More lines, in order of falling IC50 (P2X purinoceptor 7 [1]), values ahead:

IC50 (P2X purinoceptor 7 [1]) [nM]	IC50 (THP-1 [3]) [nM]	inhibition [4] [%]	IC50 (P2X purinoceptor 7 [5]) [nM]	Structure (SMILES)	inhibition at 1 µM (THP-1 [2]) [%]
517	–	–	–	CC(C)(C)OC(=O)N1CCN(C(=O)[C@H](Cc2ccc(OS(=O)(=O)c3ccc(Br)cc3)cc2)NC(=O)OCc2ccccc2)CC1	68
504	–	–	–	Cc1ccc(S(=O)(=O)Oc2ccc(C[C@H](NC(=O)OCc3ccccc3)C(=O)N3CCN(C(=O)c4ccccc4)C[C@@H]3C)cc2)cc1	45
481	881	–	–	Cc1ccc(S(=O)(=O)Oc2ccc(C[C@H](NC(=O)OCc3ccccc3)C(=O)N3CCN(C(=O)c4ccc(Br)cc4)CC3)cc2)cc1	78
319	–	–	–	Cc1ccc(S(=O)(=O)Oc2ccc(C[C@H](NC(=O)OCc3ccccc3)C(=O)N3CCN(C(=O)c4ccc(F)cc4)CC3)cc2)cc1	68
260	–	–	–	Cc1ccc(S(=O)(=O)Oc2ccc(C[C@H](NC(=O)OCc3ccccc3)C(=O)N3CCN(C(=O)c4ccccc4)[C@@H](C)C3)cc2)cc1	69
256	–	–	–	Cc1ccc(S(=O)(=O)Oc2ccc(C[C@H](NC(=O)OCc3ccccc3)C(=O)N3CCN(C(=O)c4ccccc4)[C@H](C)C3)cc2)cc1	65
175	188	–	–	CN([C@@H](Cc1ccc(OS(=O)(=O)c2cccc3cnccc23)cc1)C(=O)N1CCN(c2ccccc2)CC1)S(=O)(=O)c1cccc2cnccc12	83
117	–	–	–	O=C(N[C@@H](Cc1ccc(OS(=O)(=O)c2ccc([N+](=O)[O-])cc2)cc1)C(=O)N1CCN(C(=O)c2ccccc2)CC1)OCc1ccccc1	48
